# Source: ChEMBL document CHEMBL1909611, “Identification and SAR of selective inducible nitric oxide synthase (iNOS) dimerization inhibitors” (Bioorg Med Chem Lett, 2011)
# The source made the active and inactive calls. The rule behind the calls is not given here.
# Key:
# Nitric oxide synthase 1 [1] = target: T1, Nitric oxide synthase 1 (Homo sapiens, UniProt P29475); assay: Inhibition of human nNOS expressed in HEK293 cells assessed as inhibition ionomycin-induced nitric oxide production at 100 uM incubated for 24 hrs measured after 18 hrs of ionomycin challenge by 2,3-diaminonaphthalene assay; type: cell-based
# Method in brief: (§1)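 Transiently transfected cells plated at 5e5 cells/ml; compounds added immediately by pin transfer. Incubated 24 h with compound, then activated by ionophore (0.8 µM final). Fluorescence (ex 360/em 425 nm) read after raising pH with NaOH (0.12 N final). Values are mean of three experiments with SD. At 100 µM, <50% inhibition is reported as >100.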
# Nitric oxide synthase 3 = target: T2, Nitric oxide synthase 3 (Homo sapiens, UniProt P29474); assay: Inhibition of human eNOS expressed in HEK293 cells assessed as inhibition A23187-induced nitric oxide production incubated for 24 hrs measured after 18 hrs of A23187 challenge by 2,3-diaminonaphthalene assay; type: cell-based; method in brief: as §1
# T2 sequence (P29474 whole entry): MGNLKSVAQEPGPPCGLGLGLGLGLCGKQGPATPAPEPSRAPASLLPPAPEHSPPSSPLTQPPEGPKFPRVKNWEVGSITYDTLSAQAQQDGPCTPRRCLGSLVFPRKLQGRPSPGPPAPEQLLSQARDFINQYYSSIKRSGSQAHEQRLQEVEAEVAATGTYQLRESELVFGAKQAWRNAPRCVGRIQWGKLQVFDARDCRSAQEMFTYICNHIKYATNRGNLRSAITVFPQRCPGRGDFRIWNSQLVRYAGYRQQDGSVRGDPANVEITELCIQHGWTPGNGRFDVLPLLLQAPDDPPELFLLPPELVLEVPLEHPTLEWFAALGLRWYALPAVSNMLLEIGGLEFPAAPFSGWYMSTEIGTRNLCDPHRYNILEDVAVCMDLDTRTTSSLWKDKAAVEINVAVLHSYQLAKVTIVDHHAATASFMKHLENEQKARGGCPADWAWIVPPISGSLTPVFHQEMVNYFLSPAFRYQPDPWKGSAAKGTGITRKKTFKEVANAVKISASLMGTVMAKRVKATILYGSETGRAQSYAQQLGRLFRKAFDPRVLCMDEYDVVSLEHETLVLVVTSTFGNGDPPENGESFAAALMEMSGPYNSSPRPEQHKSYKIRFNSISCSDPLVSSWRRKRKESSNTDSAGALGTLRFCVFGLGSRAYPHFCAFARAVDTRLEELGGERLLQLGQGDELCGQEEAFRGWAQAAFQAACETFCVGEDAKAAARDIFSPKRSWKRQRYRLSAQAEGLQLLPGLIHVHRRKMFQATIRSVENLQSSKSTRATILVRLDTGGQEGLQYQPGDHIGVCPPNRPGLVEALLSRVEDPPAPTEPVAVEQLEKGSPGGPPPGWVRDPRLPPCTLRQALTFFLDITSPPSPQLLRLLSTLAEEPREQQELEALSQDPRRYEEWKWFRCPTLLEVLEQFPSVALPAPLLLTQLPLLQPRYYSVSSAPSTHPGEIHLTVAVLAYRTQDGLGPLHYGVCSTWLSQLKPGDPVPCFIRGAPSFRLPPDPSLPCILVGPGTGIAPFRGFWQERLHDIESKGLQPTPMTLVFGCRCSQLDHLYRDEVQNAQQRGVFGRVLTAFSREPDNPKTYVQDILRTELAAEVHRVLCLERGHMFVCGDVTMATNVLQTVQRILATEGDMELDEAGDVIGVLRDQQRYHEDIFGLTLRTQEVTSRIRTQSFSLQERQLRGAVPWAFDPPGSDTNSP
# Rattus norvegicus [2] = assay: Antiinflammatory activity in Lewis rat assessed as inhibition of carrageenan-induced thermal hyperalgesia at 3 to 30 mg/kg, po administered 15 mins before carrageenan challenge measured after 5 hrs; type: functional, organism-based
# Rattus norvegicus [3] = assay: Analgesic activity in po dosed Lewis rat post operative brennan model assessed as incison-induced paw weight bearing response after 30 to 120 mins; type: functional, organism-based
# Rattus norvegicus [4] = assay: Antiinflammatory activity in po dosed Lewis rat endotoxemia model assessed as inhibition of LPS-induced plasma nitrate accumulation after 6 hrs; type: functional
# Nitric oxide synthase 1 [5] = target: T1, Nitric oxide synthase 1; assay: Inhibition of human nNOS expressed in HEK293 cells assessed as inhibition ionomycin-induced nitric oxide production incubated for 24 hrs measured after 18 hrs of ionomycin challenge by 2,3-diaminonaphthalene assay; type: cell-based; method in brief: as §1
# [6] = target: T3, Nitric oxide synthase, inducible (Homo sapiens, UniProt P35228); assay: Inhibition of human iNOS expressed in human HEK293 cells assessed as nitrite accumulation after 18 hrs by 2,3-diaminonapthalene assay; type: cell-based
# Method in brief: as §1, with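 “18” for “24”, “for nitrite accumulation.” for “with compound, then activated by ionophore (0.8 µM final).”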
# Rattus norvegicus [7] = assay: Antiinflammatory activity in Lewis rat assessed as inhibition of carrageenan-induced edema at 3 to 30 mg/kg, po administered 15 mins before carrageenan challenge measured after 5 hrs; type: functional, organism-based
# [8] = target: T4, Nitric oxide synthase 3 (Homo sapiens) (UniProt P29474); assay: Inhibition of human eNOS expressed in HEK293 cells assessed as inhibition A23187-induced nitric oxide production at 100 uM incubated for 24 hrs measured after 18 hrs of A23187 challenge by 2,3-diaminonaphthalene assay; type: cell-based; method in brief: as §1
# T4 sequence (whole entry): T2 sequence (P29474 whole entry)
# [9] = target: T3, Nitric oxide synthase, inducible; assay: Inhibition of human iNOS
# [10] = target: T5, Nitric oxide synthase, inducible (Mus musculus) (UniProt P29477); assay: Inhibition of IFN-gamma/LPS-induced iNOS dimerization in mouse RAW264.7 cells by Western blot analysis; type: cell-based
# T5 sequence (whole entry): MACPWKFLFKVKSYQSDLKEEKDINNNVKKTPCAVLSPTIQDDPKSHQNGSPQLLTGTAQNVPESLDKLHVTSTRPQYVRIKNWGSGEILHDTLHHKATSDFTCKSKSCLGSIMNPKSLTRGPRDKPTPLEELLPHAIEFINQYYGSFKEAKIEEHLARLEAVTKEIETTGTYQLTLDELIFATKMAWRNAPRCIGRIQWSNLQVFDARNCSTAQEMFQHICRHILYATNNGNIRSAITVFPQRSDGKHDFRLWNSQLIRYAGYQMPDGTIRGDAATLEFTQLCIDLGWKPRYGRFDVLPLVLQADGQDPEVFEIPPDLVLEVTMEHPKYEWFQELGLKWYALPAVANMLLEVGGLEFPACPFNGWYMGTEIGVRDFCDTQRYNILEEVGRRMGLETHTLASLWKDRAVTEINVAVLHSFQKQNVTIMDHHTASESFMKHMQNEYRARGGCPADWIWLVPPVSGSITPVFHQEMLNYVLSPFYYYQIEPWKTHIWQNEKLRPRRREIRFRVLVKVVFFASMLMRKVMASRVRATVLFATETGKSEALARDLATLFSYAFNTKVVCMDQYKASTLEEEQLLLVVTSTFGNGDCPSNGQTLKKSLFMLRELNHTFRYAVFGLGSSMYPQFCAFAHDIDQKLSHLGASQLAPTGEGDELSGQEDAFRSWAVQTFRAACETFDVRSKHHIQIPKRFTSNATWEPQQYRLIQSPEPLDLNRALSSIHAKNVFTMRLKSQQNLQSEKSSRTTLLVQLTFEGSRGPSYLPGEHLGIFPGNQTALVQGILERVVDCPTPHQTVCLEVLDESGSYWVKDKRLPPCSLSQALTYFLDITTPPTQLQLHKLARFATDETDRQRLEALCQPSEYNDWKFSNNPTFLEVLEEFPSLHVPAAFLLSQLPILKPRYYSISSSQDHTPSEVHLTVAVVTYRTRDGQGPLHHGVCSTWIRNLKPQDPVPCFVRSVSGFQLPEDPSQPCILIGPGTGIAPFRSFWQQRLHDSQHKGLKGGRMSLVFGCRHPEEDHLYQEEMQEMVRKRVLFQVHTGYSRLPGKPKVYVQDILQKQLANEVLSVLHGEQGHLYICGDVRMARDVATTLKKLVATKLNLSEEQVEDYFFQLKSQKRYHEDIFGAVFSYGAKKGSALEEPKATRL
# Method in brief: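 RAW 264.7 cells seeded at 1.8 × 10⁶ cells/well and incubated 5 h. Then stimulated overnight with murine IFN-γ (100 U/mL final) and LPS (2 µg/mL final) plus 10 µM compound or vehicle (0.1% DMSO final). Lysates protein-normalized, run on 4–20% Tris–glycine gel under low-temperature SDS–PAGE in a cold room. Blotted with mouse anti-iNOS, read by infrared imaging.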
# [11] = target: T3, Nitric oxide synthase, inducible; assay: Inhibition of human iNOS expressed in human HEK293 cells assessed as nitrite accumulation at 100 uM after 18 hrs by 2,3-diaminonapthalene assay; type: cell-based
# Method in brief: as §1, with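 “18” for “24”, “for nitrite accumulation.” for “with compound, then activated by ionophore (0.8 µM final).”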
# T1 sequence (P29475 whole entry): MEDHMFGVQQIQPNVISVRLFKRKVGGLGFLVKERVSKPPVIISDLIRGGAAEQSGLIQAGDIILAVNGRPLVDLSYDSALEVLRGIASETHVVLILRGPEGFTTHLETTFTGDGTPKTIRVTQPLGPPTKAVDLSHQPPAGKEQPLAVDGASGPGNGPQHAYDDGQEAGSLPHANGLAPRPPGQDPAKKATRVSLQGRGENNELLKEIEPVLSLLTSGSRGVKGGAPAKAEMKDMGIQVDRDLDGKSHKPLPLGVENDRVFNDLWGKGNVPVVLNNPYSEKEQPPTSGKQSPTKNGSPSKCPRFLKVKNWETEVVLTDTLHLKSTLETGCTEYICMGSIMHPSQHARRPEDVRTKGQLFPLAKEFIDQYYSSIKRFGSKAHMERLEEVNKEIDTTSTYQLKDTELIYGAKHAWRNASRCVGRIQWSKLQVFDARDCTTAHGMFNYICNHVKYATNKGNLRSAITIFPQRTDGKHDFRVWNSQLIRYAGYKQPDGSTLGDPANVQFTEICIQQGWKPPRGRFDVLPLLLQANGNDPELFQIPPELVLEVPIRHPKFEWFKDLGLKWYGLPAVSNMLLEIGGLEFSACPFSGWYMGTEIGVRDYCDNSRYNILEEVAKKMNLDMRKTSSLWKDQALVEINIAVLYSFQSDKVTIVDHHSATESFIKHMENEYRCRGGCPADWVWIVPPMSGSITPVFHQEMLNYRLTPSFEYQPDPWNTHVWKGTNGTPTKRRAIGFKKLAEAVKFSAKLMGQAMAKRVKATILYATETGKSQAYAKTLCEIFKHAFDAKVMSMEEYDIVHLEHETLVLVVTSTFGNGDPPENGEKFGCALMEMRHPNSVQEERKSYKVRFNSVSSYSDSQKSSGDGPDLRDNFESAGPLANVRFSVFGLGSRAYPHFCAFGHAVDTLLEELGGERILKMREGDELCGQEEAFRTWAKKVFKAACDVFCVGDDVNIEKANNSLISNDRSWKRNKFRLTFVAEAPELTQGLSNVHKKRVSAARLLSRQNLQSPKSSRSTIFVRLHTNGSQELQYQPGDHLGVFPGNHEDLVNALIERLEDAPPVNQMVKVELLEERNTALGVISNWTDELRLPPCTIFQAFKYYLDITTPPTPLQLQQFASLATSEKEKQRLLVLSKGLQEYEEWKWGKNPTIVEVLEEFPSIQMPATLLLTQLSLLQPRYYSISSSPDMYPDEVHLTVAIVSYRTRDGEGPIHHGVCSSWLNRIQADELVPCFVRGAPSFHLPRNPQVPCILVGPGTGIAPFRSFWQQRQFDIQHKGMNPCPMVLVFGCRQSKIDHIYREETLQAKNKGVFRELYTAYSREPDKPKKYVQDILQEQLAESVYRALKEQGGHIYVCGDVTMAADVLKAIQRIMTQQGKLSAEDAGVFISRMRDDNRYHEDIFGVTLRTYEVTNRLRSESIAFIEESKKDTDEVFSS
# T3 sequence (P35228 whole entry): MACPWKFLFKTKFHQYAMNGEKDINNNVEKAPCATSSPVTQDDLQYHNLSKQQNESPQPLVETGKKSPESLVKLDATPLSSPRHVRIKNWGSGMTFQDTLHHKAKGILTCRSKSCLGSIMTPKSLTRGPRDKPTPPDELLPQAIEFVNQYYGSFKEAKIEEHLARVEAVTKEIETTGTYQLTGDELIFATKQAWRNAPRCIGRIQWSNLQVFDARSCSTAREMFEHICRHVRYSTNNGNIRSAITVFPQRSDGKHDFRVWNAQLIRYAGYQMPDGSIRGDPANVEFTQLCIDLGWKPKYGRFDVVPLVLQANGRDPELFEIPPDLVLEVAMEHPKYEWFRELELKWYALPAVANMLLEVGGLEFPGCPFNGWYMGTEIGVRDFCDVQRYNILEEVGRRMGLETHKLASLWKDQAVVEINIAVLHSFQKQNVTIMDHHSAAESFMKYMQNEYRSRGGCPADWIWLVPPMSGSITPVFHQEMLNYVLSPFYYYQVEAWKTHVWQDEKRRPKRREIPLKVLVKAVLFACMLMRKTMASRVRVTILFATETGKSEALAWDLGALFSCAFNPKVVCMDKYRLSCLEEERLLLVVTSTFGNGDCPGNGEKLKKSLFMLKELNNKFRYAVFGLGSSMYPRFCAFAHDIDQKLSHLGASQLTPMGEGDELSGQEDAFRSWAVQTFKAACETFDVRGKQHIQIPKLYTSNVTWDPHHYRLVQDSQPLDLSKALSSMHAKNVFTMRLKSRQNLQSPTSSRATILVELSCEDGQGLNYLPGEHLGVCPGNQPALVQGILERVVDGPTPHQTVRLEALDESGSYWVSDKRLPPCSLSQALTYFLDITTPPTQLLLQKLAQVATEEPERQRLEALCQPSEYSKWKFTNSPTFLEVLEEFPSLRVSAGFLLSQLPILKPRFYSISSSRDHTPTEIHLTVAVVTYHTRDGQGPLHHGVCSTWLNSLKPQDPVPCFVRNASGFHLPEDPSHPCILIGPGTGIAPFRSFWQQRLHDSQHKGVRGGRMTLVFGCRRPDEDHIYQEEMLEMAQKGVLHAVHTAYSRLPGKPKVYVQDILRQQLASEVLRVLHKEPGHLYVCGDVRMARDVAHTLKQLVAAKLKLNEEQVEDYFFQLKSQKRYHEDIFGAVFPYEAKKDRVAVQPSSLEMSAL
SMILES,inhibition (Nitric oxide synthase 1 [1]) [%],EC50 (Nitric oxide synthase 3) [µM],EC50 (Nitric oxide synthase 1 [5]) [µM],EC50 [6] [µM],inhibition [8] [%],IC50 [9] [µM],inhibition [10],inhibition [11] [%],inhibition (Rattus norvegicus [2]),Activity (Rattus norvegicus [3]),ED50 (Rattus norvegicus [4]) [mg/kg],inhibition (Rattus norvegicus [7])
Cc1cc(C(C)(C)NCCNCc2ccc3c(c2)OCO3)nc(-n2ccnc2)n1,< 50,> 100,> 100,2.3,< 50,,,,Active,Active,9.3,Active
Cc1cc(N(C)CCCNCc2ccc3c(c2)OCO3)nc(-n2cccc2)n1,,,,,,> 100,inactive,,,,,

# The next lines start with results.
inhibition (Nitric oxide synthase 1 [1]) [%],EC50 (Nitric oxide synthase 3) [µM],EC50 (Nitric oxide synthase 1 [5]) [µM],EC50 [6] [µM],inhibition [8] [%],IC50 [9] [µM],inhibition [10],inhibition [11] [%],SMILES,inhibition (Rattus norvegicus [2]),Activity (Rattus norvegicus [3]),ED50 (Rattus norvegicus [4]) [mg/kg],inhibition (Rattus norvegicus [7])
,> 100,17.3,0.008,,0.007,Active,,CN(CCCNCc1ccc2c(c1)OCO2)c1nc(-n2ccnc2)ns1 [KD7040],,,,
,,,,,0.01,Active,,Cc1cc(N(C)CCCNCc2ccc3c(c2)OCO3)nc(-n2ccnc2)n1,,,,
< 50,> 100,> 100,> 100,< 50,> 100,Active,< 50,CN(CCCNCc1ccccc1)c1nc(-n2ccnc2)ns1,,,,
